Results taken from PMC7475184 (Heliyon, 2020).
In brackets after ≈: the same amount, converted by molar mass.

Columns and labels:
[1] = system: Methicillin-Resistant Staphylococcus aureus (14–2095); test: Antibacterial activity, microdilution method; format: cell-based; conditions: for MIC: Staphylococcus aureus, MRSA, read-out: MIC, MRSA; for MIC, MRSA: MDR clinical isolate, microdilution
How it was run: (§1)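 Drug-resistant clinical isolates from a university hospital, tested by broth microdilution in Mueller Hinton medium. Test compounds at 200, 100, 50, 25, 12.5, 6.25 and 3.12 μg/mL. Levofloxacin positive control at the same concentrations; DMSO (6%–0.09%, v/v) negative control. MIC taken as the lowest concentration inhibiting bacterial growth. Three repeat experiments.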

[2] = system: Linezolid-resistant Staphylococcus epidermidis (14–583); test: Antibacterial activity, microdilution method; format: cell-based; conditions: for MIC: Staphylococcus epidermidis, read-out: MIC, LRSE; for MIC, LRSE: MDR clinical isolate, microdilution
How it was run: as §1

[3] = system: Vancomycin-resistant Enterococcus faecium (10–984); test: Antibacterial activity, microdilution method; format: cell-based; conditions: for MIC: Enterococcus faecium, read-out: MIC, VREF; for MIC, VREF: MDR clinical isolate, microdilution
How it was run: as §1

[4] = system: Carbapenems-resistant Acinetobacter baumannii (12–666); test: Antibacterial activity, microdilution method; format: cell-based; conditions: for MIC: Acinetobacter baumannii, read-out: MIC, CRAB; for MIC, CRAB: MDR clinical isolate, microdilution
How it was run: as §1

[5] = system: Escherichia coli producing extended-spectrum beta-lactamase (14–2081); test: Antibacterial activity, microdilution method; format: cell-based; conditions: for MIC: Escherichia coli, read-out: MIC, ECPB; for MIC, ECPB: MDR clinical isolate, microdilution
How it was run: as §1

[6] = system: P. aeruginosa resistant to carbapenems (13–1391); test: Antibacterial activity, microdilution method; format: cell-based, Pseudomonas aeruginosa; conditions: for MIC: Pseudomonas aeruginosa, read-out: MIC, PARC; for MIC, PARC: MDR clinical isolate, microdilution
How it was run: as §1

[7] = system: carbapenems-resistant Klebsiella pneumoniae NDM-1+ (14–3335); test: Antibacterial activity, microdilution method; format: cell-based; conditions: for MIC: Klebsiella pneumoniae, read-out: MIC, KPNDM-1+; for MIC, KPNDM-1+: MDR clinical isolate, microdilution
How it was run: as §1

[8] = system: Klebsiella pneumoniae producer of ESBL (14–2081); test: Antibacterial activity, microdilution method; format: cell-based; conditions: for MIC: Klebsiella pneumoniae, read-out: MIC, KPPB; for MIC, KPPB: MDR clinical isolate, microdilution
How it was run: as §1

[9] = system: carbapenems-resistant Klebsiella pneumoniae (OXA-48 positive); test: Antibacterial activity, microdilution method; format: cell-based; conditions: for MIC: Klebsiella pneumoniae, read-out: MIC, KPRO; for MIC, KPRO: MDR clinical isolate, microdilution
How it was run: as §1

[10] = system: HepG2 (hepatocellular) cells; test: Cytotoxic activity, Cell Titer 96 proliferation kit; format: cell-based, human; conditions: for IC50: Homo sapiens, HepG2, read-out: IC50, HepG2; for IC50, HepG2: HepG2 cells
How it was run: (§2)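 Cells grown in DMEM with 10% fetal bovine serum and 2 mM glutamine at 37 °C under 5% CO2. Test compounds at 100, 10, 1, 0.1 and 0.01 μg/mL for a dose-response curve. Viability read with a Cell Titer 96 aqueous kit by absorbance at 450 nm. Paclitaxel reference. Triplicates in three independent experiments; IC50 by regression analysis.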

[11] = system: Hep3B (hepatocellular) cells; test: as above; format: cell-based, human; conditions: for IC50: Homo sapiens, Hep3B, read-out: IC50, Hep3B; for IC50, Hep3B: Hep3B cells
How it was run: as §2

[12] = system: HeLa (cervical) cells; test: as above; format: cell-based, human; conditions: for IC50: Homo sapiens, HeLa, read-out: IC50, Hela; for IC50, Hela: HeLa cells
How it was run: as §2

[13] = system: PC3 (prostate) cells; test: Cytotoxic activity, Cell Titer 96 proliferation kit; format: cell-based, human; conditions: for IC50: Homo sapiens, PC-3, read-out: IC50, PC3; for IC50, PC3: PC3 cells
How it was run: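 PC3 cells kept in RPMI-1640 at 37 °C under 5% CO2. Dose-response over 100, 10, 1, 0.1 and 0.01 μg/mL test compound. Viability measured with a Cell Titer 96 aqueous kit by absorbance at 450 nm. Paclitaxel reference. Triplicates in three independent experiments; IC50 derived by regression analysis.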

[14] = system: A549 (lung) cells; test: Cytotoxic activity, Cell Titer 96 proliferation kit; format: cell-based, human; conditions: for IC50: Homo sapiens, A549, read-out: IC50, A549; for IC50, A549: A549 cells
How it was run: as §2

[15] = system: immortalized human hepatocytes (IHH); format: cell-based; conditions: for IC50: Homo sapiens, Hepatocyte, read-out: IC50, IHH; for IC50, IHH: non-cancerous control cells IHH
How it was run: as §2

[16] = system: hepatocellular carcinoma lines; test: Selectivity Index on hepatocellular carcinoma lines versus IHH; format: cell-based, human; conditions: HepG2 and Hep3B versus IHH
[17] = system: MCF7 (breast) cells; test: Cytotoxic activity, Cell Titer 96 proliferation kit; format: cell-based, human
How it was run: as §2

[18] = system: P. aeruginosa; conditions: Vernonia auriculifera screening; ref Kiplimo et al., 2011; cited from earlier work

Structure (SMILES): CCCCCCCCCCCCCCCCCCCCCCCC(=O)OCC(O)CO (stereo not drawn) [compound 2, 2,3-dihydroxypropyl tetracosanoate]
- MIC [1]: > 200 µg/mL
- MIC [2]: 200 µg/mL (≈ 452 µM)
- MIC [3]: 200 µg/mL (≈ 452 µM)
- MIC [4]: 200 µg/mL (≈ 452 µM)
- MIC [5]: > 200 µg/mL
- MIC [6]: 200 µg/mL (≈ 452 µM)
- MIC [7]: 200 µg/mL (≈ 452 µM)
- MIC [8]: > 200 µg/mL
- MIC [9]: 200 µg/mL (≈ 452 µM)
- IC50 [10]: 75 ± 6 µg/mL (≈ 169 µM)
- IC50 [11]: 73 ± 7 µg/mL (≈ 165 µM)
- IC50 [12]: 82 ± 8 µg/mL (≈ 185 µM)
- IC50 [13]: 75 ± 5 µg/mL (≈ 169 µM)
- IC50 [14]: > 100 µg/mL
- IC50 [15]: 100 µg/mL (≈ 226 µM)
- Selectivity Index (SI) on hepatocellular carcinoma lines [16]: greater than 1

Structure (SMILES): CC(=O)OC[C@H]1O[C@@H](O[C@H]2CC[C@]3(C)[C@H]4CC=C5[C@@H]6[C@@H](C)[C@H](C)CC[C@]6(C)CC[C@@]5(C)[C@]4(C)CC[C@H]3C2(C)C)[C@H](OC(C)=O)[C@@H](OC(C)=O)[C@@H]1OC(C)=O [4Ac, α-amyrin tetraacetyl 3-O-β-D-glucopyranoside]
- IC50, HepG2 [10]: >100 µg/mL
- IC50, Hep3B [11]: >100 µg/mL
- IC50, Hela [12]: >100 µg/mL
- IC50, PC3 [13]: >100 µg/mL
- IC50, MCF7 [17]: >100 µg/mL
- IC50, A549 [14]: >100 µg/mL
- IC50, IHH [15]: >100 µg/mL

Structure (SMILES): C[C@H]1COc2c(N3CCN(C)CC3)c(F)cc3c(=O)c(C(=O)O)cn1c23 [levofloxacin, reference compound]
- MIC [1]: 12.5 µg/mL (≈ 34.6 µM)
- MIC [2]: 6.25 µg/mL (≈ 17.3 µM)
- MIC [3]: 12.5 µg/mL (≈ 34.6 µM)
- MIC [4]: 12.5 µg/mL (≈ 34.6 µM)
- MIC [5]: 12.5 µg/mL (≈ 34.6 µM)
- MIC [6]: 12.5 µg/mL (≈ 34.6 µM)
- MIC [7]: > 50 µg/mL
- MIC [8]: > 50 µg/mL
- MIC [9]: > 50 µg/mL

Structure (SMILES): CC(=O)O[C@H]1C(=O)[C@@]2(C)[C@H]([C@H](OC(=O)c3ccccc3)[C@]3(O)C[C@H](OC(=O)[C@H](O)[C@@H](NC(=O)c4ccccc4)c4ccccc4)C(C)=C1C3(C)C)[C@]1(OC(C)=O)CO[C@@H]1C[C@@H]2O [Paclitaxel, reference compound]
- IC50 [10]: 0.064 µg/mL (≈ 0.0749 µM)
- IC50 [11]: 0.033 µg/mL (≈ 0.0386 µM)
- IC50 [12]: 0.00478 µg/mL (≈ 0.0056 µM)
- IC50 [13]: 0.0102 µg/mL (≈ 0.0119 µM)
- IC50 [14]: 0.00512 µg/mL (≈ 0.006 µM)
- IC50 [15]: 0.0794 µg/mL (≈ 0.093 µM)

Structure (SMILES): CC[C@H](CC[C@@H](C)[C@H]1CC[C@H]2[C@@H]3CC=C4C[C@@H](O[C@@H]5O[C@H](COC(C)=O)[C@@H](OC(C)=O)[C@H](OC(C)=O)[C@H]5OC(C)=O)CC[C@]4(C)[C@H]3CC[C@]12C)C(C)C [3Ac, β-sitosteryl β-D-tetraacetyl glucopyranoside]
- MIC, MRSA [1]: >200 µg/mL
- MIC, LRSE [2]: >200 µg/mL
- MIC, VREF [3]: 200 µg/mL (≈ 268 µM)
- MIC, CRAB [4]: 200 µg/mL (≈ 268 µM)
- MIC, ECPB [5]: >200 µg/mL
- MIC, PARC [6]: 200 µg/mL (≈ 268 µM)
- MIC, KPNDM-1+ [7]: >200 µg/mL
- MIC, KPPB [8]: >200 µg/mL
- MIC, KPRO [9]: 200 µg/mL (≈ 268 µM)
- IC50, HepG2 [10]: 50 ± 3 µg/mL (≈ 67.1 µM)
- IC50, Hep3B [11]: 49 ± 4 µg/mL (≈ 65.8 µM)
- IC50, Hela [12]: 63 ± 7 µg/mL (≈ 84.6 µM)
- IC50, PC3 [13]: 43 ± 4 µg/mL (≈ 57.7 µM)
- IC50, A549 [14]: 87 ± 8 µg/mL (≈ 117 µM)
- IC50, IHH [15]: 78 ± 7 µg/mL (≈ 105 µM)

Structure (SMILES): CCCCCCCCCCCCCCCCCCCCCCCC(=O)OCC(COC(C)=O)OC(C)=O (stereo not drawn) [2Ac, 3-(tetracosanoyloxy) propane-1,2-diyl diacetate]
- MIC, MRSA [1]: >200 µg/mL
- MIC, LRSE [2]: 200 µg/mL
- MIC, VREF [3]: 200 µg/mL
- MIC, CRAB [4]: 100 µg/mL
- MIC, ECPB [5]: >200 µg/mL
- MIC, PARC [6]: 200 µg/mL
- MIC, KPNDM-1+ [7]: 200 µg/mL
- MIC, KPPB [8]: >200 µg/mL
- MIC, KPRO [9]: >200 µg/mL

Structure (SMILES): C[C@H]1[C@H](C)CC[C@]2(C)CC[C@]3(C)C(=CC[C@@H]4[C@@]5(C)CC[C@H](O)C(C)(C)[C@@H]5CC[C@]43C)[C@H]12 [α-amyrin]
- MIC, P. aeruginosa [18]: 1000 µg/mL (≈ 2340 µM)
